Here are results for 6 compounds from paper PMC3625964 (Journal of medicinal chemistry, 2013).

Molecules are shown by their SMILES. Marks after values point to notes of the source that are not given here.

In assay [1] the target is T1, human factor XIa (Homo sapiens, UniProt P03951). Nature of the assay: Direct inhibition of FXIa, chromogenic substrate. The assay is classed as biochemical.
Another assay addresses FXIa-DEGR (Homo sapiens, UniProt P03951). The assay can be described thus: Fluorescence titration of active site labeled FXIa. The assay is classed as binding. To be noted: 250 nM FXIa-DEGR, pH 7.4, 37 °C; for ΔFMAX: 547 nm. Summed up:
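Plasma-derived human FXIa with a dansyl active-site label (FXIa-DEGR, 250 nM) in 50 mM Tris-HCl pH 7.4, 150 mM NaCl, 0.1% PEG8000 at 37 °C was titrated with aliquots of test compound in the same buffer. Emission at 547 nm (excitation 345 nm) was tracked. Hill-equation fits gave KD,app, n and ΔFMAX. At least two runs were done.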

Assay [2] has as its system human plasma. The assay can be described thus: Prothrombin time. The assay is classed as biochemical. Summed up: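 One-stage recalcification assay. Test compound was brought up in citrated pooled normal human plasma and held 30 s at 37 °C. Prewarmed reconstituted thromboplastin-D was added, and clot time was read on a fibrometer. Runs were in duplicate and the mean of two is reported. A quadratic trend line gave the concentration needed to double clotting time.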

In assay [3] the test system is human plasma. Nature of the assay: Activated partial thromboplastin time. The assay is classed as biochemical. Summed up:
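Citrated pooled normal human plasma was mixed with test compound and prewarmed APTT reagent (0.2% ellagic acid) and incubated 4 min at 37 °C. Clotting was started with prewarmed 25 mM CaCl2, and clot time was read on a fibrometer. Runs were in duplicate. A quadratic trend line of clot time versus concentration gave the concentration doubling clotting time.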

The target of assay [4] is T1, human factor XIa. The assay can be described thus: Michaelis-Menten kinetics of S2366 hydrolysis by FXIa in presence of 14S. Type of assay: biochemical.
The next assay concerns the target FXIa-CD (Homo sapiens, UniProt P03951, C500S). Nature of the assay: Inhibition of recombinant wild type FXIa catalytic domain. The note with it: catalytic domain alone. Type of assay: biochemical. The method in brief:
(§1)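 Human FXI cDNA with Cys362Ser/Cys482Ser, so the catalytic domain separates from the heavy chain, carried alanine substitutions at 170-helix residues (single or combined). It was stably expressed in HEK-293 with serum-free medium and purified on anti-FXI 1G5.12 affinity. It was activated with 5 μg/ml FXIIa at 37 °C, and the catalytic domain was isolated on 1G5.12. Dose-response used S2366 hydrolysis in 50 mM Tris-HCl pH 7.4, 150 mM NaCl, 0.1% PEG8000, 0.02% Tween80 at 37 °C, with logistic fits.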

The subject of assay [5] is Lys529Ala,Arg530Ala,Arg532Ala FXIa-CD. The assay can be described thus: Inhibition of FXIa-CD triple mutant. The note with it: Arg532Ala vs FXIa-CD. The assay is classed as biochemical, human. Summed up:
as §1

Assay [6] addresses FXIa–CD containing Lys529Ala,Arg530Ala,Arg532Ala triple mutations (Homo sapiens, UniProt P03951, C500S/K547A/R548A/R550A). Nature of the assay: Polybrene competition, S2366 hydrolysis, FXIa-CD triple mutant. Type of assay: biochemical. To be noted: 30 μM polybrene. Summed up: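 Recombinant FXIa catalytic domain bearing Lys529Ala/Arg530Ala/Arg532Ala (HEK-293 expressed, affinity purified, FXIIa-activated) was tested alongside full-length FXIa and wild-type catalytic domain. Proteolytic activity was measured by S2366 hydrolysis in the presence of 30 μM polybrene and 3 μM test compound.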

The target of the next assay is Lys539Ala FXIa-CD (Homo sapiens, UniProt P03951, C500S/K557A). Nature of the assay: Inhibition of Lys539Ala FXIa-CD mutant. Type of assay: biochemical. The method in brief: as §1
Sequence of Lys539Ala FXIa-CD (P03951 388-625 C500S/K557A): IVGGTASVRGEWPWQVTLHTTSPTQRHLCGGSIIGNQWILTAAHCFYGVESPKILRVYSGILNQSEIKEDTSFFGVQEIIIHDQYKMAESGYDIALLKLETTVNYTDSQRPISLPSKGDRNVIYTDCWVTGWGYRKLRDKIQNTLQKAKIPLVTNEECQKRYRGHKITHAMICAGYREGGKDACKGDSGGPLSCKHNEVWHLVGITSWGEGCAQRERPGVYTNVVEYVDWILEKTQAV
The next assay addresses Lys535Ala FXIa-CD (Homo sapiens, UniProt P03951, C500S/K553A). The assay can be described thus: Inhibition of Lys535Ala FXIa-CD mutant. The assay is classed as biochemical. Summed up: as §1

One may read the IC50 as the point on the concentration scale where inhibition reaches its midpoint. The low end stands for inhibition by little substance, the high end for a need for much substance.

T1 sequence (P03951 388-625 limits assumed): as the sequence (P03951 388-625 C500S/K557A) above, with S113C, A170K counted along it
T1 sequence (P03951 19-387 partner limits assumed): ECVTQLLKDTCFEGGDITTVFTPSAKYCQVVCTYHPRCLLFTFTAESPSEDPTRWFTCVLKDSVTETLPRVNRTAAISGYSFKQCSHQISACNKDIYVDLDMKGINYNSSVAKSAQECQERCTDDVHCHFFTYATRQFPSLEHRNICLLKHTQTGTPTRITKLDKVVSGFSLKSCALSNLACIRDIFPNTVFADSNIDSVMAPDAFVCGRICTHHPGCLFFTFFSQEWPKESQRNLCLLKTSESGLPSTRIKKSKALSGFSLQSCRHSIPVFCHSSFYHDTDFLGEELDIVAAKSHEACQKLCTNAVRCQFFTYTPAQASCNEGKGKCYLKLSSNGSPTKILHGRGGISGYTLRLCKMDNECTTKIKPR
Sequence of FXIa-DEGR (P03951 388-625 limits assumed): as the sequence (P03951 388-625 C500S/K557A) above, with S113C, A170K counted along it
Sequence of FXIa-DEGR (P03951 19-387 partner limits assumed): as the sequence (P03951 19-387 partner limits assumed) above
Sequence of FXIa-CD (P03951 388-625 C500S): as the sequence (P03951 388-625 C500S/K557A) above, with A170K counted along it
Sequence of Lys535Ala FXIa-CD (P03951 388-625 C500S/K553A): as the sequence (P03951 388-625 C500S/K557A) above, with K166A, A170K counted along it
Sequence of FXIa–CD containing Lys529Ala,Arg530Ala,Arg532Ala triple mutations (P03951 388-625 C500S/K547A/R548A/R550A): as the sequence (P03951 388-625 C500S/K557A) above, with K160A, R161A, R163A, A170K counted along it

`CC(=O)Oc1cccc(-c2nc3ccccc3c(=O)n2Cc2cn(CCCCn3c(-c4cccc(OS(=O)(=O)O)c4)nc4ccccc4c3=O)nn2)c1` [Inhibitor 7S]: the “inhibition of factor XIa (in words)” value against human factor XIa [1] (pH 7.4, 37 °C) was “inactive”.
In the case of `O=c1c2ccccc2nc(-c2ccc(OS(=O)(=O)O)cc2)n1CCCCn1cc(Cn2c(-c3ccc(OS(=O)(=O)O)cc3)nc3ccccc3c2=O)nn1` [Inhibitor 13S], at FXIa-DEGR, the Hill coefficient n was determined as 7.9 ± 1.9 and the ΔFMAX is listed as 66 ± 2 ^b %. The “activity in the PT assay” value with human plasma [2] (human plasma) is “reasonable dose-dependent prolongation of clotting time”. Also, in the assay on human plasma [2] (human plasma, calculated from trend line), the “2-fold increase in PT (concentration)” value is given as “about 1.12 mM”. Moreover, the “prolongation of APTT” value with human plasma [3] is given as “dose-dependent prolongation”.
Consider `O=c1c2ccccc2nc(-c2cccc(OS(=O)(=O)O)c2)n1CCCCn1cc(Cn2c(-c3ccc(OS(=O)(=O)O)cc3)nc3ccccc3c2=O)nn1` [Inhibitor 14S], for which, at FXIa-DEGR, the Hill coefficient n worked out at 9.0 ± 1.1 and the ΔFMAX amounted to 57 ± 2%. Also, the “mechanism of factor XIa inhibition” value on human factor XIa [4] is on record as “non-competitive”. The “VMAX of substrate hydrolysis” value on human factor XIa [4] (135 μM 14S, pH 7.4, 37 °C) was determined as 5.1±0.5 mAU/min.
At FXIa-DEGR, `O=c1c2ccccc2nc(-c2ccc(OS(=O)(=O)O)cc2)n1CCCCCn1cc(Cn2c(-c3ccc(OS(=O)(=O)O)cc3)nc3ccccc3c2=O)nn1` [Inhibitor 15S] registered a Hill coefficient n of 6.8 ± 2.7 and a ΔFMAX of 72 ± 2%. Moreover, the “activity in the PT assay” value in the assay on human plasma [2] (human plasma) is “much less active”. Moreover, the “prolongation of APTT” value in the assay on human plasma [3] was “dose-dependent prolongation”.
Regarding `O=c1c2ccccc2nc(-c2ccc(OS(=O)(=O)O)cc2)n1CCCCCCn1cc(Cn2c(-c3ccc(OS(=O)(=O)O)cc3)nc3ccccc3c2=O)nn1` [Inhibitor 16S], on FXIa-CD, the “inhibition of FXIa-CD compared with wild-type enzyme” value is on record as “as potently as the wild-type enzyme”. At FXIa-DEGR, this compound came in with a Hill coefficient n of 6.4 ± 2.0 and a ΔFMAX of 90 ± 3%. Further, the reduction in potency entry in assay [5] was “approximately 5 fold”. For the same compound, in the assay on human plasma [2] (citrated human plasma), the “2 × PT (concentration to double clotting time)” value was above 2000 µM. The “activity in the PT assay” value in the assay with human plasma [2] (human plasma) is listed as “much less active”. In assay [6], the “loss in inhibition by addition of polybrene” value amounted to 1.45 fold. For the same compound, in the assay on human plasma [3], the “prolongation of APTT” value is given as “dose-dependent prolongation”. The “change in IC50 from wild-type FXIa-CD” value at Lys539Ala FXIa-CD is recorded as “no change in IC50”. For the same compound, on Lys535Ala FXIa-CD, the “change in IC50 from wild-type FXIa-CD” value was “no change in IC50”.
In the case of `O=c1c2ccccc2nc(-c2ccc(OS(=O)(=O)O)cc2)n1Cc1cn(CCn2cc(Cn3c(-c4ccc(OS(=O)(=O)O)cc4)nc4ccccc4c3=O)nn2)nn1` [Inhibitor 28S], the IC50 against human factor XIa [1] was below 100 µM. Moreover, on human factor XIa [1] (versus 15S), the “fold less potent than 15S” value is “approximately 6 fold”.
